Reference: ChEMBL document CHEMBL4665669, “Novel tertiary sulfonamide derivatives containing benzimidazole moiety as potent anti-gastric cancer agents: Design, synthesis and SAR studies” (Eur J Med Chem, 2019)
The source made the active and inactive calls.

Experiments:
MGC-803 [1] = test: Induction of apoptosis in human MGC-803 cells after 48 hrs by flow cytometry analysis; assay type: functional, cell-based; settings: dose micromol/L 0.5-1.5, time 48.0 hrs
HGC-27 [2] = test: Induction of apoptosis in human HGC-27 cells assessed as upregulation of NOXA level at 0.5 to 1.5 umol/L after 48 hrs Western blot analysis; assay type: functional, cell-based; settings: dose micromol/L 0.5-1.5, time 48.0 hrs
Summary of the method: (§1)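 Western blot. Cells were treated with compound concentrations or DMSO for 48 h, then lysed, and lysates were denatured, run on SDS-PAGE and transferred to nitrocellulose. After blocking in 5% skimmed milk, membranes were incubated with primary antibodies at 4 °C for 8 h, then secondary antibodies, with ECL detection.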

MGC-803 [3] = test: Anticancer activity against human MGC-803 cells assessed as cell growth at 0.5 to 1.5 umol/L after 48 hrs by MTT assay relative to control; assay type: functional; settings: dose micromol/L 0.5-1.5
HGC-27 [4] = test: Inhibition of Ras/Raf/MEK/ERK signalling pathway in human HGC-27 cells assessed as decrease in ERK1/2 phosphorylation after 48 hrs by Western blot analysis; assay type: cell-based; settings: dose micromol/L 0.5-1.5, time 48.0 hrs
Summary of the method: (§2)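 Cells treated with graded concentrations or DMSO for 48 h, then harvested and lysed. Lysates denatured, resolved by SDS-PAGE and transferred to nitrocellulose. Membranes blocked with 5% skimmed milk and probed with primary antibodies at 4 °C for 8 h, then with secondary antibodies. Bands detected by ECL.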

SGC-7901 [5] = test: Cell cycle arrest at G2 phase in human SGC-7901 cells assessed as downregulation of Cyclin B level at 0.5 to 1.5 umol/L after 48 hrs by Western blot analysis; assay type: functional, cell-based; settings: dose micromol/L 0.5-1.5, time 48.0 hrs; summary of the method: as §1
MGC-803 [6] = test: Anticancer activity against human MGC-803 cells assessed as inhibition of cell proliferation after 48 hrs by MTT assay; assay type: functional, cell-based
Summary of the method: (§3)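 MTT assay with 48 h compound exposure. MTT solution was then added and incubated 4 h at 37 °C, the supernatant discarded and formazan dissolved in DMSO, with absorbance read at 490 nm. IC50 values were calculated from three independent experiments, reported as mean SD.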

SGC-7901 [7] = test: Induction of apoptosis in human SGC-7901 cells assessed as downregulation of XIAP level at 0.5 to 1.5 umol/L after 48 hrs Western blot analysis; assay type: functional, cell-based; settings: dose micromol/L 0.5-1.5, time 48.0 hrs; summary of the method: as §1
MGC-803 [8] = test: Inhibition of Ras/Raf/MEK/ERK signalling pathway in human MGC-803 cells assessed as decrease in ERK1/2 phosphorylation after 48 hrs by Western blot analysis; assay type: cell-based; settings: dose micromol/L 0.5-1.5, time 48.0 hrs; summary of the method: as §2
MGC-803 [9] = test: Inhibition of Ras/Raf/MEK/ERK signalling pathway in human MGC-803 cells assessed as decrease in c-Raf phosphorylation after 48 hrs by Western blot analysis; assay type: cell-based; settings: dose micromol/L 0.5-1.5, time 48.0 hrs; summary of the method: as §2
SGC-7901 [10] = test: Cell cycle arrest in human SGC-7901 cells assessed as accumulation at G2/M phase at 0.5 to 1.5 umol/L after 48 hrs by RNase/propidium iodide staining based flow cytometry; assay type: functional; settings: dose micromol/L 0.5-1.5, time 48.0 hrs
Summary of the method: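 MGC-803, SGC-7901 and HGC-27 cells were seeded in 6-well plates and treated 48 h with compound or DMSO. Cells were then harvested and fixed in 70% cold ethanol at 4 °C for 8 h, and cell-cycle phase distribution was quantified by flow cytometry.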

MGC-803 [11] = test: Induction of apoptosis in human MGC-803 cells assessed as upregulation of NOXA level at 0.5 to 1.5 umol/L after 48 hrs Western blot analysis; assay type: functional, cell-based; settings: dose micromol/L 0.5-1.5, time 48.0 hrs; summary of the method: as §1
SGC-7901 [12] = test: Inhibition of Ras/Raf/MEK/ERK signalling pathway in human SGC-7901 cells assessed as downregulation of c-Myc expression at 0.5 to 1.5 umol/L after 48 hrs by Western blot analysis; assay type: cell-based; settings: dose micromol/L 0.5-1.5, time 48.0 hrs; summary of the method: as §2
SGC-7901 [13] = test: Inhibition of Ras/Raf/MEK/ERK signalling pathway in human SGC-7901 cells assessed as decrease in MEK1 phosphorylation after 48 hrs by Western blot analysis; assay type: cell-based; settings: dose micromol/L 0.5-1.5, time 48.0 hrs; summary of the method: as §2
HGC-27 [14] = test: Anticancer activity against human HGC-27 cells assessed as inhibition of cell proliferation after 48 hrs by MTT assay; assay type: functional, cell-based; summary of the method: as §3
MGC-803 [15] = test: Inhibition of colony formation in human MGC-803 cells at 0.5 to 1.5 umol/L after 7 days by crystal violet staining based assay; assay type: functional, cell-based; settings: dose micromol/L 0.5-1.5, time 7.0 day
Summary of the method: (§4)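 5000 cells per well seeded and held 24 h at 37 °C, 5% CO2, then exposed to graded concentrations (0.5, 1, 1.5 µmol/L). After 7 days the medium was removed and wells were washed twice with PBS. Colonies fixed in 4% paraformaldehyde and stained with 0.1% crystal violet.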

SGC-7901 [16] = test: Anticancer activity against human SGC-7901 cells assessed as inhibition of cell proliferation after 48 hrs by MTT assay; assay type: functional, cell-based; summary of the method: as §3
HGC-27 [17] = test: Inhibition of colony formation in human HGC-27 cells at 0.5 to 1.5 umol/L after 7 days by crystal violet staining based assay; assay type: functional, cell-based; settings: dose micromol/L 0.5-1.5, time 7.0 day; summary of the method: as §4
HGC-27 [18] = test: Anticancer activity against human HGC-27 cells assessed as cell growth at 0.5 to 1.5 umol/L after 48 hrs by MTT assay relative to control; assay type: functional; settings: dose micromol/L 0.5-1.5
SGC-7901 [19] = test: Induction of apoptosis in human SGC-7901 cells induction of DNA fragmentation at 0.5 to 1.5 umol/L after 48 hrs by imaging analysis; assay type: functional, cell-based; settings: dose micromol/L 0.5-1.5, time 48.0 hrs
HGC-27 [20] = test: Induction of apoptosis in human HGC-27 cells assessed as cleavage of PARP at 0.5 to 1.5 umol/L after 48 hrs Western blot analysis; assay type: functional, cell-based; settings: dose micromol/L 0.5-1.5, time 48.0 hrs; summary of the method: as §1
HGC-27 [21] = test: Inhibition of Akt/mTOR signalling pathway in human HGC-27 cells assessed as decrease in AKT phosphorylation at Ser473 residue at 0.5 to 1.5 umol/L after 48 hrs by Western blot analysis; assay type: cell-based; settings: dose micromol/L 0.5-1.5, time 48.0 hrs; summary of the method: as §2
MGC-803 [22] = test: Induction of apoptosis in human MGC-803 cells assessed as downregulation of XIAP level at 0.5 to 1.5 umol/L after 48 hrs Western blot analysis; assay type: functional, cell-based; settings: dose micromol/L 0.5-1.5, time 48.0 hrs; summary of the method: as §1
HGC-27 [23] = test: Induction of apoptosis in human HGC-27 cells induction of DNA fragmentation at 0.5 to 1.5 umol/L after 48 hrs by imaging analysis; assay type: functional, cell-based; settings: dose micromol/L 0.5-1.5, time 48.0 hrs
SGC-7901 [24] = test: Induction of apoptosis in human SGC-7901 cells assessed as downregulation of c-IAP1 level at 0.5 to 1.5 umol/L after 48 hrs Western blot analysis; assay type: functional, cell-based; settings: dose micromol/L 0.5-1.5, time 48.0 hrs; summary of the method: as §1
MGC-803 [25] = test: Induction of apoptosis in human MGC-803 cells assessed as increase in nucleus concentration at 0.5 to 1.5 umol/L after 48 hrs by imaging analysis; assay type: functional, cell-based; settings: dose micromol/L 0.5-1.5, time 48.0 hrs
SGC-7901 [26] = test: Induction of apoptosis in human SGC-7901 cells assessed as increase in nucleus concentration at 0.5 to 1.5 umol/L after 48 hrs by imaging analysis; assay type: functional, cell-based; settings: dose micromol/L 0.5-1.5, time 48.0 hrs

COc1cc(N(Cc2nc3ccccc3[nH]2)S(=O)(=O)c2ccc(C)cc2)cc(OC)c1OC
active: Activity (MGC-803 [1]) Dose-dependent effect | Activity (HGC-27 [2]) | inhibition (HGC-27 [4]) Dose-dependent effect | Activity (SGC-7901 [5]) | Activity (MGC-803 [6]) Dose-dependent effect | Activity (SGC-7901 [7]) | inhibition (MGC-803 [8]) Dose-dependent effect | inhibition (MGC-803 [9]) Dose-dependent effect | Activity (SGC-7901 [10]) | Activity (MGC-803 [11]) | inhibition (SGC-7901 [12]) | inhibition (SGC-7901 [13]) Dose-dependent effect | Activity (HGC-27 [14]) Dose-dependent effect | inhibition (MGC-803 [15]) | Activity (SGC-7901 [16]) Dose-dependent effect | inhibition (HGC-27 [17]) | Activity (SGC-7901 [19]) | Activity (HGC-27 [20]) | inhibition (HGC-27 [21]) | Activity (MGC-803 [22]) | Activity (HGC-27 [23]) | Activity (SGC-7901 [24]) | Activity (MGC-803 [25]) | Activity (SGC-7901 [26])
2.3 µM: IC50 (SGC-7901 [16]; SGC-7901, 48 h)
1.02 µM: IC50 (MGC-803 [6]; MGC-803, 48 h)
1.61 µM: IC50 (HGC-27 [14]; HGC-27, 48 h)
<2: fold change (FC) (MGC-803 [3]) | fold change (FC) (HGC-27 [18])
